Tests used:
[1] = molecular target: T1, Neuronal acetylcholine receptor; alpha4/beta2 (Homo sapiens, UniProt P17787+P43681); assay: Displacement of [3H]epibatidine from human alpha4beta2 nAchR expressed in SH-EP1 cells at 5 uM; format: cell-based
Outline: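 Percent inhibition of control [3H]-epibatidine binding to human α4β2 expressed in SH-EP1 cells, with test compound at 5 μM. Reported ± standard error, with replicate number per value.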

[2] = Displacement of [3H]methyllycaconitine from rat alpha7 nAchR in rat hippocampal membrane; format: cell membranes, Hippocampus
Outline: (§1)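 α7 sites on rat hippocampal membranes, labelled with [3H]-methyllycaconitine. Inhibition of binding measured over a seven-point dose-response curve, with replicates averaged at each point. IC50 taken by least-squares non-linear regression against log concentration. Ki given ± standard error, with replicate number per value.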

[3] = molecular target: Neuronal acetylcholine receptor; alpha3/beta4 (Homo sapiens) (UniProt P30926+P32297); assay: Displacement of [3H]epibatidine from human alpha3beta4 nAchR expressed in SH-SY5Y cells at 5 uM; format: cell-based
Outline: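 Radioligand displacement using [3H]-epibatidine on SH-SY5Y cell membranes (ganglion-type nicotinic receptors). Compounds tested at 5 μM; percent inhibition of control radioligand binding reported, with the number of replicates given for each result.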

[4] = (§2) Partial agonist activity at rat alpha7 nAchR by patch clamp assay; format: functional
[5] = organism: Rattus norvegicus; assay: as §2; format: functional
[6] = molecular target: T1, Neuronal acetylcholine receptor; alpha4/beta2; assay: Displacement of [3H]epibatidine from human alpha4beta2 nAchR expressed in SH-EP1 cells; format: cell-based
Outline: as §1, with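 “Human α4β2 heterologously expressed in SH-EP1 cells,” for “α7 sites on rat hippocampal membranes,”, “[3H]-epibatidine.” for “[3H]-methyllycaconitine.”, “reported” for “given”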

T1 sequence (P17787 whole entry): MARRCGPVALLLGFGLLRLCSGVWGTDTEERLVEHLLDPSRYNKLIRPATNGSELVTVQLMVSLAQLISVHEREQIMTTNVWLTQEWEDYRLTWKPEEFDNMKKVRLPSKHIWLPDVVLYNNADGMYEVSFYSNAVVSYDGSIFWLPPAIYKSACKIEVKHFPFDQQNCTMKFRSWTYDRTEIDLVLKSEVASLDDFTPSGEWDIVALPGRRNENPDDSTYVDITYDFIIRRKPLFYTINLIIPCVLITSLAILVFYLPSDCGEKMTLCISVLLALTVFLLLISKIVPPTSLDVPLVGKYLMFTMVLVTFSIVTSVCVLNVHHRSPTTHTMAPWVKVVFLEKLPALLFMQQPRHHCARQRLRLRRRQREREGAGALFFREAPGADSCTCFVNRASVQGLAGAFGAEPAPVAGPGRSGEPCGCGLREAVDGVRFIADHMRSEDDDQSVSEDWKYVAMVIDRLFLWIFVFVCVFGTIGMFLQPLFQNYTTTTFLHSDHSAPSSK
T1 sequence (P43681 whole entry): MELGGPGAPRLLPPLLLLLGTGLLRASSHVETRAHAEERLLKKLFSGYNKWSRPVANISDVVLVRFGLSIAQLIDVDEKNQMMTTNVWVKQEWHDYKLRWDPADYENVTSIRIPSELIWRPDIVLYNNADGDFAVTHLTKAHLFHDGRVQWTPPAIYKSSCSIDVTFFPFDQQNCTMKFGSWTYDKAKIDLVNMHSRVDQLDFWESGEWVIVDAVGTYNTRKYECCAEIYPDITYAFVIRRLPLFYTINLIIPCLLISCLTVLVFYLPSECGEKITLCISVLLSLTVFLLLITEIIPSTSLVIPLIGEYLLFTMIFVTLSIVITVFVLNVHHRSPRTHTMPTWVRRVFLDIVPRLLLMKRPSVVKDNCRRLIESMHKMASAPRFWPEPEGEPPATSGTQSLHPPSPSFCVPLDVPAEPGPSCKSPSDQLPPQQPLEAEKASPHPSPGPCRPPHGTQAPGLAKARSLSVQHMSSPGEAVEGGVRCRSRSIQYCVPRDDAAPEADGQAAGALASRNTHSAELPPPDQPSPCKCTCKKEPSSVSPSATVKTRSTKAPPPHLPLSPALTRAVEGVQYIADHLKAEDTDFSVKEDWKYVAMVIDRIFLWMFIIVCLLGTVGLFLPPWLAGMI

## Nc1c(C2=NC3(CN2)CN2CCC3CC2)oc2ccccc12 (stereo not given)
[1]
  inhibition: 9%
[2]
  Ki: 120 nM

## OC1=CC(c2ccccc2)=NCC2(CN3CCC2CC3)N1 (stereo not given)
[1]
  inhibition: 15%
[2]
  Ki: 140 nM

## COc1cc(O)ccc1/C=C1\CCCN=C1c1cccnc1
[1]
  inhibition: 97%
[3]
  inhibition: 75%

## c1ccc2oc(C3=NC4(CN3)CN3CCC4CC3)cc2c1 (stereo not given)
[1]
  inhibition: 4%

## c1ccc(C2=NC3(CN2)CN2CCC3CC2)cc1 (stereo not given)
[1]
  inhibition: 11%

## O=C1CC(c2cccs2)=NCC2(CN3CCC2CC3)N1 (stereo not given)
[1]
  inhibition: 20%
[2]
  Ki: 58 nM

## Oc1c(C2=NC3(CN2)CN2CCC3CC2)oc2ccccc12 (stereo not given)
[1]
  inhibition: 32%
[2]
  Ki: 7 nM
[4]
  EC50: 600 nM
[5]
  Emax: 53%

## O=C1CC(c2ccco2)=NCC2(CN3CCC2CC3)N1 (stereo not given)
[1]
  inhibition: 14%
[2]
  Ki: 150 nM

## Oc1ccccc1C1=NC2(CN1)CN1CCC2CC1 (stereo not given)
[1]
  inhibition: 4%
[2]
  Ki: 290 nM

## O=C1CC(c2ccc(Br)s2)=NCC2(CN3CCC2CC3)N1 (stereo not given)
[1]
  inhibition: 62%
[2]
  Ki: 77 nM

## O=C1NCC2(CN3CCC2CC3)NC(=O)C1c1ccccc1 (stereo not given)
[1]
  inhibition: 2%

## COc1ccccc1C1=NCC2(CN3CCC2CC3)NC(=O)C1 (stereo not given)
[1]
  inhibition: 7%
[2]
  Ki: 110 nM

## COc1cccc(C2=NCC3(CN4CCC3CC4)NC(=O)C2)c1 (stereo not given)
[1]
  inhibition: 12%
[2]
  Ki: 87 nM

## C1=NCC2(CN3CCC2CC3)NC=C1c1ccccc1 (stereo not given)
[1]
  inhibition: 6%

## COc1ccc(/C=C2\CCCN=C2c2cccnc2)c(OC)c1 [GTS-21]
[2]
  Ki: 1300 nM
[6]
  Ki: 51 nM

## COc1ccc(C2=NCC3(CN4CCC3CC4)NC(=O)C2)cc1 (stereo not given)
[1]
  inhibition: 42%
[2]
  Ki: 42 nM
